{"source": "paper PMC11244656", "about": "(International journal of pharmaceutics, 2021)", "key": {"human plasma-derived CM": {"test_system": "human plasma-derived CM", "experiment": "CM association assay with human plasma-derived CM", "assay_type": "in vitro ADME", "conditions": "1.75 μM, TG 1 mg/mL, 37°C, 1 hour, n = 9", "procedure,_shortened": "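Chylomicrons came from volunteers on no medicines in the prior week, 3–4 h after a high-fat meal. Blood in K2-EDTA was centrifuged (1,160 g, 15°C, 10 min), then the plasma was ultracentrifuged (268,350 g, 15°C, 35 min). The top CM layer was diluted in PBS to 1 mg/mL TG (enzymatic kit) and held at 4°C ≤24 h. It was spiked to 1.75 μM final, stirred 1 h at 37°C and re-isolated.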"}, "[1]": {"experiment": "Pharmacokinetic study in rats", "assay_type": "in vivo", "conditions": "male, Sprague Dawley, rat, plasma", "procedure,_shortened": "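Male Sprague Dawley rats (275–300 g) had jugular vein cannulas placed under isoflurane, recovered 2 nights and were fasted up to 16 h. IV bolus was given in propylene glycol–water–ethanol (70:20:10). Oral gavage used the same vehicle or sesame oil. Plasma was sampled to 24 h and assayed by HPLC-UV (263 nm, internal standard, 5–15000 ng/mL). Non-compartmental analysis; n = 5 IV, 3 or 6 oral.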"}, "[2]": {"test_system": "artificial CM-like emulsion (Intralipid)", "experiment": "CM association assay with artificial CM-like emulsion", "assay_type": "in vitro ADME", "conditions": "1.75 μM, TG 1 mg/mL, 37°C, 1 hour, n = 22", "procedure,_shortened": "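Intralipid 20% was diluted in PBS to 1 mg/mL triglyceride. A 2 mL volume was spiked from a 1 mg/mL propylene glycol–ethanol (99:1) stock to give 1.75 μM final. It was stirred at 170 rpm, 37°C, for 1 h. The emulsion was then re-isolated by density gradient ultracentrifugation and drug content measured by HPLC-UV.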"}, "[3]": {"experiment": "Biodistribution study to mesenteric lymph and MLNs in rats", "assay_type": "in vivo", "conditions": "rat, oral 5 mg/kg; for levels in MLNs compared to plasma: tmax-1h and tmax"}, "[4]": {"conditions": "rats, lipid-free formulation; cited from earlier work"}}}
{"compound": "CCC[C@@]1(CCc2ccccc2)CC(O)=C([C@H](CC)c2cccc(NS(=O)(=O)c3ccc(C(F)(F)F)cn3)c2)C(=O)O1", "note": "[TPV, tipranavir]", "values": [{"measurement": "association with natural human plasma-derived CM", "setting": "human plasma-derived CM", "value": 66.7, "unit": "%"}, {"measurement": "C0", "setting": "[1]; iv, 1 mg/kg", "value": 17600, "unit": "ng/mL"}, {"measurement": "Vd", "setting": "[1]; iv, 1 mg/kg", "value": "0.903 ± 0.204", "unit": "L/kg"}, {"measurement": "clearance", "setting": "[1]; iv, 1 mg/kg", "value": 4.55, "unit": "mL/min/kg"}, {"measurement": "Tmax", "setting": "[1]; po, 5 mg/kg", "value": 3, "unit": "h"}, {"measurement": "association with artificial CM-like emulsion (Intralipid)", "setting": "[2]", "value": 31.6, "unit": "%"}, {"measurement": "concentration in mesenteric lymph fluid compared to plasma", "setting": "[3]; LCT-based formulation, tmax-1h (2 h) and tmax (3 h)", "value": "three-fold higher"}, {"measurement": "levels in MLNs compared to plasma", "setting": "[3]; LCT-based formulation", "value": "comparable"}, {"measurement": "levels in MLNs compared to plasma", "setting": "[3]; lipid-free formulation", "value": "comparable"}, {"measurement": "oral bioavailability", "setting": "[4]", "value": 30, "unit": "%"}]}
